Columns and labels:
[1] = Stability in human liver microsomes assessed as compound remaining after 60 mins; type: ADME, Microsome; conditions: read-out: Stability
Method in brief: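 Human liver microsomes incubated with compound for 60 minutes; value reported as % of compound remaining.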

[2] = Terminal half life in CD(SD) rat at 1 mg/kg, iv; type: ADME, organism-based; conditions: in vivo, read-out: beta t1/2 (converted)
[3] = Total body clearance in CD(SD) rat at 1 mg/kg, iv; type: ADME, organism-based; conditions: in vivo
[4] = AUC in CD(SD) rat at 3 mg/kg, po; type: ADME, organism-based; conditions: in vivo
[5] = Inhibition of GAL4-fused mouse LXR transcriptional activity expressed in CHOK1 cells after 2 days by luciferase reporter gene assay; type: cell-based; conditions: CHO-K1, 48 h
[6] = Oral bioavailability in CD(SD) rat at 3 mg/kg; type: ADME, organism-based; conditions: in vivo
[7] = Lipophilicity, log D of the compound; type: physicochemical; conditions: octanol/water
[8] = biological target: T1, Nuclear receptor ROR-alpha (Homo sapiens, UniProt P35398); assay: Inhibition of GAL4-fused human RORalpha transcriptional activity expressed in CHOK1 cells after 2 days by luciferase reporter gene assay; type: cell-based
T1 sequence (P35398 whole entry): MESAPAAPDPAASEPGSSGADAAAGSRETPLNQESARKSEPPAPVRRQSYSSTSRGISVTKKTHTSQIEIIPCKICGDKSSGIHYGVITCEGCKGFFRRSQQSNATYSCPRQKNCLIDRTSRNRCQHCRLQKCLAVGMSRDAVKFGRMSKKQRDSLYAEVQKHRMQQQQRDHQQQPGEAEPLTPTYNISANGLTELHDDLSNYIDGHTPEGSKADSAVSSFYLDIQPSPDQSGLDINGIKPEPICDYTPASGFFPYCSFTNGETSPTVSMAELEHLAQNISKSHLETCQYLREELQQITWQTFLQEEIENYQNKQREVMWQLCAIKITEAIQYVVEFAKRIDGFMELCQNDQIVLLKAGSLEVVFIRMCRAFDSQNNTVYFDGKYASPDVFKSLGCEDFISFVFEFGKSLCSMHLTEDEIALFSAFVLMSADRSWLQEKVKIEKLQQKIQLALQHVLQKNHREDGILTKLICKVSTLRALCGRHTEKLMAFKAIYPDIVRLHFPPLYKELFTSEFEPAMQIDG

Cytochrome P450 1A2 = biological target: T2, Cytochrome P450 1A2 (Homo sapiens, UniProt P05177); assay: Time-dependent inhibition of human CYP1A2; type: ADME
T2 sequence (P05177 whole entry): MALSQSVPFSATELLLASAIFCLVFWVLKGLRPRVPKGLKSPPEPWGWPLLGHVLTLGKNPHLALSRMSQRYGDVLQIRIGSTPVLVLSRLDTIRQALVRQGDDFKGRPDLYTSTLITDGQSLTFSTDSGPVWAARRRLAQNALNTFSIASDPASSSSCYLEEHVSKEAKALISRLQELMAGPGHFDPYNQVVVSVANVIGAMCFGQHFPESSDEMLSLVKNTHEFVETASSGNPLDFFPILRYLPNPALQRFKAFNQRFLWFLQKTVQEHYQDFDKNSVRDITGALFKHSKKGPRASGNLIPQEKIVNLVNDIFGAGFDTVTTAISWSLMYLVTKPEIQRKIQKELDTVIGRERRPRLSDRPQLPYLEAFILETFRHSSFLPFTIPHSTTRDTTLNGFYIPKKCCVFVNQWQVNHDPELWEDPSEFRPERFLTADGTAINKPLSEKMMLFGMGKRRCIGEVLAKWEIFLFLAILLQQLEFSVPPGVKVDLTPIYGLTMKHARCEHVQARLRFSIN

[9] = biological target: T3, Peroxisome proliferator-activated receptor gamma (Homo sapiens, UniProt P37231); assay: Inhibition of GAL4-fused human PPARgamma transcriptional activity expressed in CHOK1 cells after 2 days by luciferase reporter gene assay; type: cell-based
T3 sequence (P37231 whole entry): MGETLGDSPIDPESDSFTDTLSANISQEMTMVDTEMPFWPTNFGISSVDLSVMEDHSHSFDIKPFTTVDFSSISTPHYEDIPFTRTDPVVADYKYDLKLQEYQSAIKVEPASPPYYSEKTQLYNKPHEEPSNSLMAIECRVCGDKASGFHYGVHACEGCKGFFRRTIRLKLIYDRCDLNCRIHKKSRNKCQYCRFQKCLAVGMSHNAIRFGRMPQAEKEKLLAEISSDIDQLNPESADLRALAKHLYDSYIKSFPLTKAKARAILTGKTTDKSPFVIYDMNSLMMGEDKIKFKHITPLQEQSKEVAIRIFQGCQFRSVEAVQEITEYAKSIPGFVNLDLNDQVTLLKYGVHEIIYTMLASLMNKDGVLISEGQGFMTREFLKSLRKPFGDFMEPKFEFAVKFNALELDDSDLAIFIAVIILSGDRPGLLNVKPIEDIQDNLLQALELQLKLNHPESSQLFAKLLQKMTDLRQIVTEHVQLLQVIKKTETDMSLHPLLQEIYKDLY

Cytochrome P450 2C9 = Cytochrome P450 2C9 (Homo sapiens, UniProt P11712); assay: Time-dependent inhibition of human CYP2C9; type: ADME
Sequence of Cytochrome P450 2C9 (P11712 whole entry): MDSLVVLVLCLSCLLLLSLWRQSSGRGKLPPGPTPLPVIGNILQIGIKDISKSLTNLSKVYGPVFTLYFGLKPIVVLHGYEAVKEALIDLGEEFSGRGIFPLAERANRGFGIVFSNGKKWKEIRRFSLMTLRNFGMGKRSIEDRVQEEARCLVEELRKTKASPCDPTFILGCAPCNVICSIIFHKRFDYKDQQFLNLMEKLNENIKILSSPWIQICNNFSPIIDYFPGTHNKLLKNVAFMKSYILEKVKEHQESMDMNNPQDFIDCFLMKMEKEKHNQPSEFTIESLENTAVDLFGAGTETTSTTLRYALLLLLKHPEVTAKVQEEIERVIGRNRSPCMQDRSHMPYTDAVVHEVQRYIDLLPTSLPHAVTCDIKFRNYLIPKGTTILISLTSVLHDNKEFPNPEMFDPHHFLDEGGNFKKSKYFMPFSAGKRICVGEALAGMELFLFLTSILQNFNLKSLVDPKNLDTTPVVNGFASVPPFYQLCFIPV

Cytochrome P450 2C19 = Cytochrome P450 2C19 (Homo sapiens, UniProt P33261); assay: Time-dependent inhibition of human CYP2C19; type: ADME
Sequence of Cytochrome P450 2C19 (P33261 whole entry): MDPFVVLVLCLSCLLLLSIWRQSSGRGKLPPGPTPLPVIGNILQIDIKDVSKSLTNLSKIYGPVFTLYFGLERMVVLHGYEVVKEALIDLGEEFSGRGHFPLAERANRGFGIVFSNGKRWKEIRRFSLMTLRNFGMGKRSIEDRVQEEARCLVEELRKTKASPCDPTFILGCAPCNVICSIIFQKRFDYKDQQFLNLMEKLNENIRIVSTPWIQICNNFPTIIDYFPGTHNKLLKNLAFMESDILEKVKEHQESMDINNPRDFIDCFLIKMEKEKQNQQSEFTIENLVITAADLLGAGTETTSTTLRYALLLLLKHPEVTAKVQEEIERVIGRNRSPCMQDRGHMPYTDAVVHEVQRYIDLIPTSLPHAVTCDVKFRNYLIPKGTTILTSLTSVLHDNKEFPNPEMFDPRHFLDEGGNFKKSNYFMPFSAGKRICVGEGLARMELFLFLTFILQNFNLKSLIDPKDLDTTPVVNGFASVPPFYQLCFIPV

SMILES: CC(C)(C)Cc1cc(-c2onc([C@@H](CCC(=O)[O-])CC(=O)Nc3ccc(Cl)cc3Cl)c2C2CC2)no1.[Na+]
- remaining at 1 h [1]: 96%
- half-life [2]: 4.2 h
- clearance [3]: 4.17 mL/min/kg
- AUC [4]: 15 µM·h
- EC50 [5]: > 20 µM
- bioavailability [6]: 72%
- logD [7]: 4.2
- EC50 [8]: > 20 µM
- IC50 (Cytochrome P450 1A2): > 50 µM
- EC50 [9]: > 20 µM
- IC50 (Cytochrome P450 2C9): > 50 µM
- IC50 (Cytochrome P450 2C19): > 50 µM
